Calls of active or inactive are those of the source. The calls are words filed in the database; no cut-off is given here.
Key:
[1] = Cytotoxicity against human U2OS cells assessed as viable cells at 50 uM after 72 hrs by MTT assay relative to control; format: cell-based; conditions: read-out: Activity
[2] = Cytotoxicity against human WI38 cells assessed as growth inhibition at 10 uM after 48 hrs by CellTiter-Glo assay relative to control; values are per cent of control; conditions: WI38 cells
[3] = Cytotoxicity against human A549 cells assessed as growth inhibition at 10 uM after 48 hrs by CellTiter-Glo assay relative to control; values are per cent of control; conditions: A549 cells
[4] = Cytotoxicity against human U2OS cells assessed as decrease in viable cells after 72 hrs by cell number count in anti-T. cruzi high content imaging assay; conditions: U2OS cells
[5] = Cytotoxicity against human 786-O cells assessed as inhibition of mitochondrial viability at 10 uM after 6 hrs by CMXRos staining based assay relative to control; format: cell-based, 786-0; conditions: read-out: INH
Method in brief: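 Mitochondrial toxicity monitored by MitoTracker Red CMXRos uptake and high-content imaging; compound at 10 μM, triplicate.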

[6] = target: Aurora kinase B (Homo sapiens, UniProt Q96GD4); assay: Inhibition of recombinant full-length human aurora B kinase expressed in baculovirus system at 10 uM using MBP as substrate incubated for 45 mins by ADP-glo kinase assay; conditions: probe MBP
Method in brief: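 Aurora B activity measured as ADP formation via coupled luciferase ADP-Glo luminescence; single-point at 10 μM, triplicate.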

[7] = target: T1, Pteridine reductase, putative (Trypanosoma brucei) (UniProt Q581W1); assay: Inhibition of Trypanosoma brucei PTR1 at 50 uM using H2B as substrate in presence of NADPH by photometric analysis relative to control
T1 sequence (whole entry): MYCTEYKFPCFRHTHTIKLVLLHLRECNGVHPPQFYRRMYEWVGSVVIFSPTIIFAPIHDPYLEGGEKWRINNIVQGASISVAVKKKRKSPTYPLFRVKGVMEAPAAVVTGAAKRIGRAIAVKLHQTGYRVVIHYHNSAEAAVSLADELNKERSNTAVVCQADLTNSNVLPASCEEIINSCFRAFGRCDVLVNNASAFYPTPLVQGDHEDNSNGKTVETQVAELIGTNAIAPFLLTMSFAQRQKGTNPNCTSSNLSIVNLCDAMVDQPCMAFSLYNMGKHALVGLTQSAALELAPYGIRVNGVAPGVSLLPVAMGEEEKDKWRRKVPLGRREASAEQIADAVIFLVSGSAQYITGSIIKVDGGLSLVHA

[8] = target: T2, Pteridine reductase 1 (Leishmania major) (UniProt Q01782); assay: Inhibition of Leishmania major PTR1 at 50 uM using H2B as substrate in presence of NADPH by photometric analysis relative to control
T2 sequence (whole entry): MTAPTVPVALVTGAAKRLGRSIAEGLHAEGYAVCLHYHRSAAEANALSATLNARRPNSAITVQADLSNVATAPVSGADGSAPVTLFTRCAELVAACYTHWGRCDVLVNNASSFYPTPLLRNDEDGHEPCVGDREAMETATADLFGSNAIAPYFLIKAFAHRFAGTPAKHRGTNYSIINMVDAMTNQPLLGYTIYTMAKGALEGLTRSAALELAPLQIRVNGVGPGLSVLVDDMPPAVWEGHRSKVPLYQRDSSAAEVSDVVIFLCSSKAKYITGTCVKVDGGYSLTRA

[9] = tested on: Trypanosoma cruzi; assay: Antitrypanosomal activity against Trypanosoma cruzi amastigote form infected in human U2OS cells assessed as parasite growth inhibition after 72 hrs; format: functional, organism-based
Method in brief: (§1)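 U2OS monolayers grown for 24 h, then infected with tissue-derived trypomastigotes of T. cruzi Y strain. Compounds were added 24 h after infection at 50 μM (single-point) or in dose-response, with 72 h exposure. Plates were fixed, stained and analysed by high-content imaging; activity was normalized to infected and non-infected controls. Means of at least two experiments; benznidazole as reference.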

[10] = target: CYP2C19 (Homo sapiens, UniProt P33261); assay: Inhibition of human microsomal CYP2C19 expressed in baculovirus infected BTI-TN-5B1-4 cells at 10 uM incubated for 30 mins by luciferase assay relative to control; format: ADME
Method in brief: (§2)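 CYP1A2, 2C9, 2C19, 2D6 and 3A4 in microsomes from baculovirus-infected insect cells, each with a P450-Glo luminogenic substrate. Inhibition read as loss of light; single-point at 10 μM, triplicate.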

[11] = tested on: Trypanosoma cruzi; assay: Antitrypanosomal activity against Trypanosoma cruzi amastigote form infected in human U2OS cells assessed as parasite growth inhibition at 50 uM after 72 hrs relative to control; format: functional; conditions: read-out: GI; method in brief: as §1
[12] = target: hERG (KCNH2) (Homo sapiens, UniProt Q12809); assay: Inhibition of human ERG at 10 uM incubated for 2 hrs by fluorescence polarisation assay relative to control
[13] = tested on: Trypanosoma brucei; assay: Antitrypanosomal activity against Trypanosoma brucei Lister 427 bloodstream form at 10 uM after 72 hrs by resazurin dye-based assay relative to control; format: functional
[14] = target: CYP2C9 (Homo sapiens, UniProt P11712); assay: Inhibition of human microsomal CYP2C9 expressed in baculovirus infected BTI-TN-5B1-4 cells at 10 uM incubated for 30 mins by luciferase assay relative to control; format: ADME; method in brief: as §2
[15] = tested on: Trypanosoma brucei; assay: Potentiation of methotrexate-induced antitrypanosomal activity against Trypanosoma brucei Lister 427 bloodstream form at 10 uM after 72 hrs by resazurin dye-based assay relative to control; format: functional
[16] = target: CYP2D6 (Homo sapiens, UniProt P10635); assay: Inhibition of human microsomal CYP2D6 expressed in baculovirus infected BTI-TN-5B1-4 cells at 10 uM incubated for 30 mins by luciferase assay relative to control; format: ADME; method in brief: as §2
[17] = tested on: Trypanosoma brucei; assay: Potentiation of methotrexate-induced antitrypanosomal activity against Trypanosoma brucei Lister 427 bloodstream form at 10 uM after 72 hrs by resazurin dye-based assay; format: functional
[18] = target: T3, CYP1A2 (Homo sapiens, UniProt P05177); assay: Inhibition of human microsomal CYP1A2 expressed in baculovirus infected BTI-TN-5B1-4 cells at 10 uM incubated for 30 mins by luciferase assay relative to control; format: ADME; method in brief: as §2
T3 sequence (P05177 whole entry): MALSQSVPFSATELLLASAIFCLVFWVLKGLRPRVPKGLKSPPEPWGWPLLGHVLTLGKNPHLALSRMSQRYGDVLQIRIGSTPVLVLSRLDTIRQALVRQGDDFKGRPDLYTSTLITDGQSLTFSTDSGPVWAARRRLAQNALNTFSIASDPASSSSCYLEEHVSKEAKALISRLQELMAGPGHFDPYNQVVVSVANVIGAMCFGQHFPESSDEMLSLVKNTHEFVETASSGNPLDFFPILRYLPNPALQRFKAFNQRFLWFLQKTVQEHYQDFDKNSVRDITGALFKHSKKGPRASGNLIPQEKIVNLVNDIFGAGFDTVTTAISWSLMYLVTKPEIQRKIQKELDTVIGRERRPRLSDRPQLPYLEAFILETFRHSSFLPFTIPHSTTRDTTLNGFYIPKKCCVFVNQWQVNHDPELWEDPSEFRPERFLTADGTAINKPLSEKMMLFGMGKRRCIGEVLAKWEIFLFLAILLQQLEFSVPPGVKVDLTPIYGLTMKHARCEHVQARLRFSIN

[19] = tested on: Leishmania infantum; assay: Antileishmanial activity against Leishmania infantum amastigote form assessed as parasite growth inhibition at 50 uM after 72 hrs by steady-Glo reagent based assay relative to control; format: functional; conditions: for inhibition of growth at 50 µM: read-out: GI
Method in brief: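 Intramacrophage L. infantum amastigotes in THP-1-derived macrophages, tested at 50 μM or in dose-response. Plates held 72 h at 37 °C, 5% CO2. Medium was replaced by PBS, macrophages lysed, and parasites read by Steady-Glo luminescence. High-content imaging gave host cell number, infection ratio (infected/total cells) and parasites per infected cell. Values are means of at least two independent experiments.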

[20] = Cytotoxicity against human THP1 cells assessed as viable cells at 100 uM after 72 hrs by MTT assay relative to control; format: cell-based, THP-1; conditions: read-out: Activity
Method in brief: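 THP-1-derived macrophages exposed to compounds for 72 h, tested at 100 μM or in dose-response; viability read by MTT colorimetric assay.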

[21] = Selectivity index, ratio of CC50 for human U2OS cells to EC50 for Trypanosoma cruzi amastigote form; format: toxicity; conditions: read-out: Ratio CC50/EC50
Method in brief: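 Selectivity index = CC50 in the human host or cytotoxicity cell line divided by parasite EC50.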

[22] = tested on: Trypanosoma brucei; assay: Antitrypanosomal activity against Trypanosoma brucei Lister 427 bloodstream form after 72 hrs by SYBR Green assay; format: functional, organism-based; conditions: Lister 427, 72 h
[23] = tested on: Trypanosoma brucei; assay: Antitrypanosomal activity against Trypanosoma brucei Lister 427 bloodstream form assessed as parasite growth inhibition at 50 uM after 72 hrs by SYBR Green assay relative to control; format: functional; conditions: for inhibition of growth at 50 µM: Lister 427, 72 h, read-out: GI
[24] = target: CYP3A4 (Homo sapiens, UniProt P08684); assay: Inhibition of human microsomal CYP3A4 expressed in baculovirus infected BTI-TN-5B1-4 cells at 10 uM incubated for 30 mins by luciferase assay relative to control; format: ADME; method in brief: as §2
CYP3A4, sequence (P08684 whole entry): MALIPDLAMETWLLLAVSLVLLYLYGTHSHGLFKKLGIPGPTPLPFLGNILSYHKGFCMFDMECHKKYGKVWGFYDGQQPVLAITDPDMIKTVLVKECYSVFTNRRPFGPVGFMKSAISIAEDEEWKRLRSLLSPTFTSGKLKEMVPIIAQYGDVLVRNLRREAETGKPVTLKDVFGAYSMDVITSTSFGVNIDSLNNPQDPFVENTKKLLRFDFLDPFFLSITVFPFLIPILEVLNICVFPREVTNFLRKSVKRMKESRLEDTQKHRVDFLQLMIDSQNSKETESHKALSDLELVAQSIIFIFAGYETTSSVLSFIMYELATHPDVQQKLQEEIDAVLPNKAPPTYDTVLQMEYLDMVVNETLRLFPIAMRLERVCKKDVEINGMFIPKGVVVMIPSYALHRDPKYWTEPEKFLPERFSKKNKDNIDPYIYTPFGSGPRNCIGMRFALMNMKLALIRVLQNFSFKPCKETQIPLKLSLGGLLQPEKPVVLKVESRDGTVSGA

Aurora kinase B, sequence (Q96GD4 whole entry): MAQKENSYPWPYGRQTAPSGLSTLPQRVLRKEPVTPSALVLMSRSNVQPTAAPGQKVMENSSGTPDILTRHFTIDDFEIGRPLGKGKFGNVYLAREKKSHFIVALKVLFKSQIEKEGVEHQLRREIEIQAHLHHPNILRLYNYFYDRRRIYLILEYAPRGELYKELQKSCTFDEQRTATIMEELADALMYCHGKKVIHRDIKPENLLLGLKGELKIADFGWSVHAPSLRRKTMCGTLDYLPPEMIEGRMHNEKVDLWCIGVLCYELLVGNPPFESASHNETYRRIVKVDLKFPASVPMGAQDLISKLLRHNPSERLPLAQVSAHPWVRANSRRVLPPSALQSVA
CYP2C19, sequence (P33261 whole entry): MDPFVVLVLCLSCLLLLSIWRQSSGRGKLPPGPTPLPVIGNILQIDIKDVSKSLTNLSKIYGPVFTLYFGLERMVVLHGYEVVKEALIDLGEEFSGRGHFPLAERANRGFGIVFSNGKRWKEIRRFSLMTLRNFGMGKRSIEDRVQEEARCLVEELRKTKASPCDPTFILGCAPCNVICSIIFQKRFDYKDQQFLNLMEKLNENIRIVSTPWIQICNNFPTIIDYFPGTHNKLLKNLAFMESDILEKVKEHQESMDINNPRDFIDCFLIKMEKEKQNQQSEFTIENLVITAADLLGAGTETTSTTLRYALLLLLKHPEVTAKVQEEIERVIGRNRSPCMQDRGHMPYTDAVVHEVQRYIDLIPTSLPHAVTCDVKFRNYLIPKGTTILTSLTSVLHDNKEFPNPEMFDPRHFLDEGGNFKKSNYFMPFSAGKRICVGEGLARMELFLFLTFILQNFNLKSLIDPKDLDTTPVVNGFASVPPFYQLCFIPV
CYP2D6, sequence (P10635 whole entry): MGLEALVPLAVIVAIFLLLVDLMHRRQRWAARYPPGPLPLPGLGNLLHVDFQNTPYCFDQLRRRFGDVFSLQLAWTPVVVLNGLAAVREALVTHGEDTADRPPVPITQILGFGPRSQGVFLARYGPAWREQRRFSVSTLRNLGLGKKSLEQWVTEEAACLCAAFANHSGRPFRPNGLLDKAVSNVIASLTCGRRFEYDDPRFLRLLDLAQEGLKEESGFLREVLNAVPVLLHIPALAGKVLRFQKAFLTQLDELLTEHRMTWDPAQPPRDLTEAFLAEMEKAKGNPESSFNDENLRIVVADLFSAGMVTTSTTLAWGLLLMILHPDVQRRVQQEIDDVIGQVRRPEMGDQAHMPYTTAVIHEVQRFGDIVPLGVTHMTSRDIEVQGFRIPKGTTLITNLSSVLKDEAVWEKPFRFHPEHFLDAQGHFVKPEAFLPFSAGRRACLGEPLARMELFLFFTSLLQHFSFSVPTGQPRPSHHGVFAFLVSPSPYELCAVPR
CYP2C9, sequence (P11712 whole entry): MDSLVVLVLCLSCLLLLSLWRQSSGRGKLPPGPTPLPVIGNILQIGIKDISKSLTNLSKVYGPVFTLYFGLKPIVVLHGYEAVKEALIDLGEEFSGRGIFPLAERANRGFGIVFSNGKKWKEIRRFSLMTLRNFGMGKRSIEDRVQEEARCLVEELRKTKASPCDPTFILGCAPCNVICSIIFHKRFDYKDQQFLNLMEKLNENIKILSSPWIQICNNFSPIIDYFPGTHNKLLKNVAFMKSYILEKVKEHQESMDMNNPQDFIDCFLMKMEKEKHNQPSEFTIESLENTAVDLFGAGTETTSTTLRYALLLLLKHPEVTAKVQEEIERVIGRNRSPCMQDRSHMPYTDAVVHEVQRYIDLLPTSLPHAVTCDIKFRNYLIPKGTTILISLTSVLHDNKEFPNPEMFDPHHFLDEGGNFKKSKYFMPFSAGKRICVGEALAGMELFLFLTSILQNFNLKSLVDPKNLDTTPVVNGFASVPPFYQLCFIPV
hERG (KCNH2), sequence (Q12809 whole entry): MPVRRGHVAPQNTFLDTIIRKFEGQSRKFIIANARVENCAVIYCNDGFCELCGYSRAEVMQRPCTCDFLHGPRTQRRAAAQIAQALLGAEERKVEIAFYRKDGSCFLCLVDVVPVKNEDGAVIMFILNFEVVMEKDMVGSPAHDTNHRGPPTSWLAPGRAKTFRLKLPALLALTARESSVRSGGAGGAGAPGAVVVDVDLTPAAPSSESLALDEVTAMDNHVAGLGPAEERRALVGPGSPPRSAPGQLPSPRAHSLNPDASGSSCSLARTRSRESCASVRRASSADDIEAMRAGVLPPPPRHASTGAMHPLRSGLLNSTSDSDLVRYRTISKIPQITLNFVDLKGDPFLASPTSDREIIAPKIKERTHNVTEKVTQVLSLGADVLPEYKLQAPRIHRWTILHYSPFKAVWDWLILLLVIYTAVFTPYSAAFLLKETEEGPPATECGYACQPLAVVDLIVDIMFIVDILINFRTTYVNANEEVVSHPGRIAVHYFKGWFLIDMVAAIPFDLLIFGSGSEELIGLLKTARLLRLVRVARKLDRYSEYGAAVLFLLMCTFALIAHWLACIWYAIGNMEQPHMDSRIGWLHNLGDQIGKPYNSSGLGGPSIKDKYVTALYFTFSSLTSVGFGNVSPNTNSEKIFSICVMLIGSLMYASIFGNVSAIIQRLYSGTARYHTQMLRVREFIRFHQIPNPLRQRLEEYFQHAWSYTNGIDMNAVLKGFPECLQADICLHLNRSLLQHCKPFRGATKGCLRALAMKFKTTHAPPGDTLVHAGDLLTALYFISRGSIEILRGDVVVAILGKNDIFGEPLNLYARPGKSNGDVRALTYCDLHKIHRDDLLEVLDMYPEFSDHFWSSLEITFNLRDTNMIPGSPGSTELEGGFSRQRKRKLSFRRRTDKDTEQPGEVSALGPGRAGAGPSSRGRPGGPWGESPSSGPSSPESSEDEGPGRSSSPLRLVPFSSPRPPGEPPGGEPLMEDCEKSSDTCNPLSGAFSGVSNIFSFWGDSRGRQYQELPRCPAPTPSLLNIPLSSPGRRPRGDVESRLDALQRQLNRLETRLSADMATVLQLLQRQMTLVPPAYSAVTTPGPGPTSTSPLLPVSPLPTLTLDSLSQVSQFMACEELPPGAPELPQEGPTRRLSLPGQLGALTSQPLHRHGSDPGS

Row | inhibition at 0.75 h, 10 µM [6] [%] | inhibition [7] | inhibition [8] [%] | EC50 [9] [µM] | inhibition at 0.5 h, 10 µM [10] [%] | inhibition at 0.5 h, 10 µM [14] [%] | inhibition at 0.5 h, 10 µM [16] [%] | inhibition at 0.5 h, 10 µM [18] [%] | inhibition at 0.5 h, 10 µM [24] [%] | Structure (SMILES) | viability at 72 h, 50 µM [1] [%] | cell growth (% of control) at 48 h, 10 µM [2] [%] | cell growth (% of control) at 48 h, 10 µM [3] [%] | CC50 at 72 h [4] [µM] | cytotoxicity at 6 h, 10 µM [5] [%] | inhibition of growth at 50 µM [11] [%] | inhibition at 2 h, 10 µM [12] [%] | Activity [13] [%] | Activity [15] [%] | PF [17] | viability at 72 h, 100 µM [20] [%] | further results
1 | -12.2 | 9.49% | 11.2 | 2.58 to 29.5 | -38.2 | 12.4 | 35.9 | 27 | -15.9 | CSc1ccc(/C=N/NC(N)=S)cc1 | 42.7 | 107 | 136 | > 44 | -10.8 | 89.3 | -2.87 | 15.33 | 88.67 | 2.24 | 35.7 | inhibition of growth at 50 µM [19]: 34.1%; selectivity ratio [21]: > 17; EC50 [22]: 44.4 µM; inhibition of growth at 50 µM [23]: 82.6%
2 | -35.7 | inactive | 3.57 | 4.17 | 32.1 | 98.4 | 26.8 | 76.6 | -16.1 | NC(=S)N/N=C/c1ccc(-c2ccccc2)cc1 | 116 | 104 | 138 | > 44 | 16.1 | 95.2 | 38.5 | 19.33 | 80.67 | 1.85 | 46.4 | growth inhibition (GI) [19]: inactive; selectivity ratio [21]: > 1; growth inhibition (GI) [23]: inactive
3 | 0.46 | 11.2% | 12.2 |  | -34.6 | 3.32 | 2.28 | 25.2 | -13.5 | NC(=S)N/N=C/c1ccc2ncccc2c1 | 72.5 | 143 | 145 |  | -6.48 | 53.8 | -13.2 | 3.83 | 91.17 | 3.25 | 63.7 | inhibition of growth at 50 µM [19]: 36%; EC50 [22]: 34.4 µM; inhibition of growth at 50 µM [23]: 84.2%

From ChEMBL document CHEMBL4196006, “Aryl thiosemicarbazones for the treatment of trypanosomatidic infections” (Eur J Med Chem, 2018)
